# Source: publication PMC2753403 (Journal of the American Chemical Society, 2009)
# pIC50: −log10 of the molar value. “And” between values parts separate entries of the source, which are not always exact repeats. Equal entries are not always repeated. Where two headings read alike, the source gives them in different places.
# How the values were obtained:
# SK-ES-1 sarcoma cells = experiment: SK-ES-1 sarcoma mouse xenograft; type: in vivo; conditions: athymic nude mice, 5 μg daily intraperitoneal, 30 days
# Method in brief: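 Four 6-week-old athymic nude mice each received 1.5×10^7 human SK-ES-1 cells subcutaneously in the right flank. Treatment was daily intraperitoneal test compound (5 μg) for 30 days, or physiological saline. Tumor diameters and body weight were measured weekly, and volume = (smallest diameter)2 × (largest diameter)/2. Statistics used one-way ANOVA with Fisher's PLSD, with p < 0.05 taken as significant.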
# mouse fetal metatarsal = experiment: Mouse fetal metatarsal 45Ca2+ release inhibition assay; conditions: read-out: IC50, 45Ca2+ release inhibition
# [1] = tested on: human tumor cell lines: MCF-7, NCI-H460 and SF-268; experiment: FOH/GGOH rescue of cell growth inhibition; type: cell-based; conditions: for rescue from growth inhibition by FOH: 20 μM FOH added; for rescue from growth inhibition by GGOH: 20 μM GGOH added
# Method in brief: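 Cells were grown in RPMI-1640 with 10% FBS and 2 mM L-glutamine at 37°C, 5% CO2. They were seeded at 5,000 cells/well with test compound added, and each well also received FOH or GGOH from ethanol stocks at a fixed 20 μM. After 4 days, growth was read by MTT.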
# [2] = tested on: human tumor cell lines: MCF-7, NCI-H460 and SF-268; experiment: Tumor cell growth inhibition; type: cell-based
# Method in brief: (§1)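 Cells were grown in RPMI-1640 with 10% FBS and 2 mM L-glutamine at 37°C, 5% CO2, 100% humidity, and seeded at 5,000 cells/well. Test compound came from 0.01 M water stocks as a half-log serial dilution series (0.316 mM to 0.1 pM) prepared before addition. Plates ran 4 days, then MTT dose-response.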
# Human FPPS = target: T1, Human FPPS (Homo sapiens, UniProt P14324); experiment: Human FPPS inhibition; type: biochemical
# T1 sequence (P14324 1-419): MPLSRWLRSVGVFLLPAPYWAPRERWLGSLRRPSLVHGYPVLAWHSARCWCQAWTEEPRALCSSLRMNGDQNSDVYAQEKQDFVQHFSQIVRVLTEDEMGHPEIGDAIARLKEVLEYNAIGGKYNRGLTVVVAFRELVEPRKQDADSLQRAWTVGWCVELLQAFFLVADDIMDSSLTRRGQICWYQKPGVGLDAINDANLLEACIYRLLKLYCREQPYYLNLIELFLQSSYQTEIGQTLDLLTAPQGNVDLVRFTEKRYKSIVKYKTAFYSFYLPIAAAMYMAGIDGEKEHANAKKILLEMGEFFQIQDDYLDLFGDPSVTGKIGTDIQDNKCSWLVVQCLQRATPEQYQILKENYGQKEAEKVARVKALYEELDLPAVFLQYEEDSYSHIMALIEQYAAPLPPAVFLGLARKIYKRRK
# Method in brief: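 Recombinant human FPPS condensed geranyl diphosphate with isopentenyl diphosphate, followed by a continuous spectrophotometric phosphate-release assay. Buffer was 50 mM Tris-HCl, 1 mM MgCl2, pH 7.4. Enzyme and test compound were preincubated 30 min at 20°C. IC50 came from a dose-response curve fit.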
# MDA-MB-231 cells = experiment: Matrigel invasion assay; type: cell-based, human; conditions: 24 hours treatment, up to 10 μM
# [3] = 14C-labelled olpadronate displacement bone-binding model; conditions: fetal mouse metatarsals, Figure 8b
# MCF-7 = MCF-7 cell growth inhibition; type: cell-based; conditions: Homo sapiens, MCF7, 96 h, read-out: IC50, tumor cell growth inhibition
# Method in brief: as §1
# breast cancer patients = conditions: Phase III, 1803 breast cancer patients, zoledronate (+hormone) therapy; cited from earlier work
# [4] = mouse fetal metatarsal, Figure 8a
pIC50 (mouse fetal metatarsal; [4]),Structure (SMILES),rescue from growth inhibition by FOH [1],rescue from growth inhibition by GGOH [1],pIC50 (MCF-7),further results
5.54 and ~5.54,CCCCCCCCCCOc1ccc[n+](CC(P(=O)([O-])O)P(=O)(O)O)c1 (centres unmarked) [BPH-715],no rescue by either FOH or GGOH,no rescue by either FOH or GGOH,,"weight loss or other adverse effect (SK-ES-1 sarcoma cells): no weight loss or other adverse effect observed; IC50 in tumor cell growth inhibition, fold lower than zoledronate ([2]; versus zoledronate): ~ 100 fold"
~5.89,CCCCCCCCCCCCOc1ccc[n+](CC(P(=O)(O)O)P(=O)(O)O)c1 [BPH-716],,,,activity in the cell assays compared with BPH-715 ([2]; growth inhibition and Matrigel invasion assays): about the same activity as BPH-715
,O=P(O)(O)C(O)(Cn1ccnc1)P(=O)(O)O [zoledronate],,only a partial rescue by GGOH,~4.82,"reduction in tumor cell growth (tumor volume) (SK-ES-1 sarcoma cells): significant (p < 0.01) reduction in tumor cell growth versus control; pIC50 (mouse fetal metatarsal; Mus musculus): ~7.00; effect on MDA-MB-231 invasion (MDA-MB-231 cells): essentially no effect even at 10 μM; displacement of bound 14C-labelled olpadronate [3]: far more effective in displacing this bound bisphosphonate than are the lipophilic species; reduced risk of cancer returning, or death (breast cancer patients): 36%"
,NCCC(O)(P(=O)(O)O)P(=O)(O)O [pamidronate],,,~3.85,
,"CC(C)=CCCC(C)=CCC(CC=C(C)CCC=C(C)C)(P(=O)(O)O)P(=O)(O)O [1,1-digeranylmethylene bisphosphonate, reference compound]",,rescue by GGOH,,

Structure (SMILES),pIC50 (mouse fetal metatarsal; [4]),rescue from growth inhibition by FOH [1],rescue from growth inhibition by GGOH [1],pIC50 (MCF-7),further results
O=P(O)(O)C(O)(Cc1cccc(-c2cccc(NS(=O)(=O)c3ccc4ccccc4c3)c2)c1)P(=O)(O)O [BPH-675],~4.52,FOH has no effect,almost fully reversed by addition of 20 μM GGOH,,FPPS inhibition (in words) (Human FPPS): very weak
